Experimental data reported in ChEMBL document CHEMBL2375228, “4-Bromo-2-(piperidin-1-yl)thiazol-5-yl-phenyl methanone (12b) inhibits Na+/K(+)-ATPase and Ras oncogene activity in cancer cells” (Eur J Med Chem, 2013).
Calls of active or inactive are those of the source. The rule behind the calls is not given here.

Assays:
Cavia porcellus [1] = species on record: Cavia porcellus; test: Inhibition of guinea pig kidney Na+/K+-ATPase alpha1 preincubated for 10 mins measured after 30 mins relative to POH
Hs 683 [2] = test: Inhibition of RAS oncogene activity in human Hs683 cells 40 uM after 30 seconds by ELISA relative to POH; format: cell-based
[3] = Selectivity index for human U373 cells over NMRI mouse astrocytes; set-up: species or system U-373MG ATCC
Hs 683 [4] = test: Selectivity index for NMRI mouse astrocytes over human Hs683 cells
Hs 683 [5] = test: Inhibition of RAS oncogene activity in human Hs683 cells at 40 uM after 30 seconds by ELISA relative to control; format: cell-based
Outline: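 Hs683 glioma cells exposed 30 s at 40 µM, lysed on ice for 15 min, 100 µg protein used. Active Ras captured on GST-Raf-RBD glutathione plate, detected with H-Ras primary and HRP secondary antibodies, read by chemiluminescence. Compared with untreated cells.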

Cavia porcellus [6] = species on record: Cavia porcellus; test: Inhibition of guinea pig brain Na+/K+-ATPase-mediated K+-activated-p-nitrophenylphosphatase activity
Outline: (§1)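 Purified guinea pig brain or kidney Na+/K+-ATPase preparations; K+-activated p-nitrophenylphosphatase activity = total activity minus basal activity, with basal measured by replacing KCl with 1 mM ouabain. Mean ± SEM of 3 experiments.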

Cavia porcellus [7] = species on record: Cavia porcellus; test: Uncompetitive inhibition of purified guinea pig brain Na+/K+-ATPase by double reciprocal plot analysis in presence of ATP; format: tissue-based
Cavia porcellus [8] = species on record: Cavia porcellus; test: Uncompetitive inhibition of purified guinea pig kidney Na+/K+-ATPase by double reciprocal plot analysis in presence of ATP
Cavia porcellus [9] = species on record: Cavia porcellus; test: Non competitive inhibition of guinea pig kidney Na+/K+-ATPase by double reciprocal plot analysis in presence of K+
Cavia porcellus [10] = species on record: Cavia porcellus; test: Non competitive inhibition of guinea pig kidney Na+/K+-ATPase by double reciprocal plot analysis in presence of Na+
Cavia porcellus [11] = species on record: Cavia porcellus; test: Non competitive inhibition of guinea pig brain Na+/K+-ATPase by double reciprocal plot analysis in presence of K+; format: tissue-based
Cavia porcellus [12] = species on record: Cavia porcellus; test: Non competitive inhibition of guinea pig brain Na+/K+-ATPase by double reciprocal plot analysis in presence of Na+; format: tissue-based
Cavia porcellus [13] = species on record: Cavia porcellus; test: Inhibition of ouabain-insensitive Mg++ATPase in guinea pig brain homogenate at 0.1 to 1mM; format: tissue-based
Outline: (§2)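 Brain and kidney homogenates in 110 mM NaCl, 20 mM KCl, 5 mM MgCl2, 50 mM Tris-HCl pH 7.6 with 5 mM ATP; 10 min preincubation at 37 °C, 30 min reaction. Ouabain-insensitive Mg++ATPase activity measured with 3.6 mM ouabain across 0.1–1.0 mM compound.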

Cavia porcellus [14] = species on record: Cavia porcellus; test: Inhibition of ouabain-insensitive Mg++ATPase in guinea pig kidney homogenate at 0.1 to 1mM; format: tissue-based; outline: as §2
[15] = Inhibition of Na+/K+-ATPase in guinea pig kidney homogenate preincubated for 10 mins measured after 30 mins; format: tissue-based, Cavia porcellus
[16] = Inhibition of guinea pig kidney Na+/K+-ATPase alpha1 preincubated for 10 mins measured after 30 mins; set-up: species or system Cavia porcellus
Cavia porcellus [17] = species on record: Cavia porcellus; test: Inhibition of guinea pig kidney Na+/K+-ATPase at 1 mM preincubated for 10 mins measured after 30 mins relative to control
Cavia porcellus [18] = species on record: Cavia porcellus; test: Inhibition of guinea pig brain Na+/K+-ATPase at 1 mM preincubated for 10 mins measured after 30 mins relative to control
Hs 683 [19] = test: Cytostatic activity against human Hs683 cells at 40 uM after 48 to 72 hrs by videomicroscopic analysis relative to control; format: functional
Outline: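 Hs683 glioma cells, untreated or at 40 µM, filmed by computer-assisted phase-contrast videomicroscopy over 72 h, one image every 4 min (1080 images), in triplicate. Growth rate = cell count in last image / first image. GGR index = treated ratio / control ratio.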

[20] = Chemical stability of the compound in RPMI culture medium after 72 hrs by mass spectroscopic analysis; format: physicochemical
Outline: (§3)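 5 mM DMSO stock diluted 100-fold in water or RPMI and held at 37 °C for 72 h. Samples infused into ESI-QTOF MS (positive mode, scan 110–950 m/z) with FA 0.2%-MeOH 50:50 as solvent.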

[21] = Inhibition of Na+/K+-ATPase in guinea pig whole brain homogenate preincubated for 10 mins measured after 30 mins; format: tissue-based, Cavia porcellus
[22] = Inhibition of guinea pig brain Na+/K+-ATPase alpha2 preincubated for 10 mins measured after 30 mins; set-up: species or system Cavia porcellus
[23] = Chemical stability of the compound in water after 72 hrs by mass spectroscopic analysis; format: physicochemical; conditions: buffer; outline: as §3
[24] = Growth inhibition of NMRI mouse astrocytes after 72 hrs by MTT assay; format: cell-based; conditions: Astrocyte
[25] = Growth inhibition of NMRI mouse astrocytes at 30 to 300 uM after 72 hrs by MTT assay; format: cell-based, Astrocyte; conditions: read-out: GI
Outline: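 Mouse astrocyte primocultures were plated in uncoated T25 flasks for 72 h, medium was changed and cells grown to confluence. Tested at 0, 30, 60 and 300 µM by MTT colorimetric assay.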

SK-MEL-28 [26] = test: Ratio of perillyl alcohol IC50 to compound IC50 for human SK-MEL-28 cells; format: functional
[27] = Inhibition of guinea pig brain Na+/K+-ATPase alpha3 preincubated for 10 mins measured after 30 mins; set-up: species or system Cavia porcellus
Hs 683 [28] = test: Ratio of perillyl alcohol IC50 to compound IC50 for human Hs683 cells; format: functional
[29] = Ratio of perillyl alcohol IC50 to compound IC50 for human U373 cells; format: functional, U-373MG ATCC
PC-3 [30] = test: Ratio of perillyl alcohol IC50 to compound IC50 for human PC3 cells; format: functional
A549 [31] = test: Ratio of perillyl alcohol IC50 to compound IC50 for human A549 cells; format: functional
MCF7 [32] = test: Ratio of perillyl alcohol IC50 to compound IC50 for human MCF7 cells; format: functional
SK-MEL-28 [33] = test: Cytotoxicity against human SK-MEL-28 cells after 72 hrs by MTT assay; format: functional, cell-based; conditions: SK-MEL-28, 72 h
Outline: (§4)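 Cells grown in RPMI with 10% heat-inactivated fetal calf serum and exposed to compound for 72 h. Overall growth read by MTT colorimetric assay; IC50 derived from it. Six replicates per condition.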

[34] = Cytotoxicity against human Hs683 cells after 72 hrs by MTT assay; format: functional, cell-based; conditions: Hs 683, 72 h; outline: as §4
[35] = Cytotoxicity against human U373 cells after 72 hrs by MTT assay; format: functional, cell-based, U-373MG ATCC; conditions: U373 MG; outline: as §4
PC-3 [36] = test: Cytotoxicity against human PC3 cells after 72 hrs by MTT assay; format: functional, cell-based; conditions: PC-3, 72 h; outline: as §4
A549 [37] = test: Cytotoxicity against human A549 cells after 72 hrs by MTT assay; format: functional, cell-based; conditions: A549, 72 h; outline: as §4
MCF7 [38] = test: Cytotoxicity against human MCF7 cells after 72 hrs by MTT assay; format: functional, cell-based; conditions: MCF7, 72 h; outline: as §4
Cavia porcellus [39] = species on record: Cavia porcellus; test: Inhibition of guinea pig kidney Na+/K+-ATPase-mediated K+-activated-p-nitrophenylphosphatase activity; outline: as §1

O=C(c1ccccc1)c1sc(N2CCCCC2)nc1Br
Ratio (Cavia porcellus [1]): 3
Ratio (Hs 683 [2]): 40
Selectivity Index [3]: >5
Selectivity Index (Hs 683 [4]): >5
inhibition (Hs 683 [5]): > 50%
inhibition (Cavia porcellus [6]): Active
inhibition (Cavia porcellus [7]): Active
inhibition (Cavia porcellus [8]): Active
inhibition (Cavia porcellus [9]): Active
inhibition (Cavia porcellus [10]): Active
inhibition (Cavia porcellus [11]): Active
inhibition (Cavia porcellus [12]): Active
inhibition (Cavia porcellus [13]): inactive
inhibition (Cavia porcellus [14]): inactive
IC50 [15]: 550 µM
IC50 [16]: 550 µM
inhibition (Cavia porcellus [17]): > 50%
inhibition (Cavia porcellus [18]): > 50%
Activity (Hs 683 [19]): 40%
Stability [20]: Unstable
IC50 [21]: 350 µM
IC50 [22]: 250 µM
Stability [23]: Unstable
IC50 [24]: > 300 µM
inhibition at 72 h, up to 300 µM [25]: < 50%
Ratio IC50 (SK-MEL-28 [26]): 10
IC50 [27]: 250 µM
Ratio IC50 (Hs 683 [28]): 10
Ratio IC50 [29]: 10
Ratio IC50 (PC-3 [30]): 10
Ratio IC50 (A549 [31]): 10
Ratio IC50 (MCF7 [32]): 10
IC50 (SK-MEL-28 [33]): 91 µM
IC50 [34]: 38 µM
IC50 [35]: 78 µM
IC50 (PC-3 [36]): 62 µM
IC50 (A549 [37]): 48 µM
IC50 (MCF7 [38]): 35 µM
inhibition (Cavia porcellus [39]): inactive
